Reference: ChEMBL document CHEMBL1138361, “4-acyl-1-(4-aminoalkoxyphenyl)-2-ketopiperazines as a novel class of non-brain-penetrant histamine H3 receptor antagonists” (J Med Chem, 2007)
One block for each molecule: values may come before it.

How the values were obtained:
[1] = Partition coefficient, log D at pH 7.4; format: physicochemical; conditions: octanol/water
Summary of the method: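 Compound in phosphate buffer was shaken with buffer-saturated octanol (3 × 50 inversions). Phases were separated by centrifugation at 300g for 15 min. Both phases were quantified by HPLC, and log D was calculated from peak areas normalized to injection volume.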

[2] = Tmax in CD Sprague-Dawley rat at 3.0 mg/kg, po; format: ADME, organism-based; set-up: dose 3 mg/kg, route oral; conditions: in vivo
Summary of the method: (§1)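 Single iv and oral doses given to male CD Sprague-Dawley rats (1 mg/kg iv, 3 mg/kg po) and male Beagle dogs (1 mg/kg iv, 2 mg/kg po). Vehicle was a DMSO-PEG 200-water (5:45:50) solution. Serial and terminal blood samples were taken at time points up to 7, 12 or 24 h postdose.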

[3] = AUC in CD Sprague-Dawley rat at 3.0 mg/kg, po; format: ADME, organism-based; set-up: dose 3 mg/kg, route oral; conditions: plasma; summary of the method: as §1
[4] = Cmax in CD Sprague-Dawley rat at 3.0 mg/kg, po; format: ADME, organism-based; set-up: dose 3 mg/kg, route oral; conditions: in vivo; summary of the method: as §1
[5] = Ratio of drug level in brain to blood in CD Sprague-Dawley rat at 1 mg/kg, iv after 5 mins; format: ADME, organism-based; set-up: dose 1 mg/kg, route intravenous; conditions: brain and blood
Summary of the method: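 Male CD Sprague-Dawley rats were dosed iv in DMSO-PEG 200-water (5:45:50). Blood and brain were collected 5 min postdose under terminal isoflurane anesthesia. Blood was protein-precipitated; brain was homogenized and extracted. Parent drug was quantified by LCMS/MS.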

[6] = Half life in CD Sprague-Dawley rat at 1.0 mg/kg, iv; format: ADME, organism-based; set-up: dose 1 mg/kg, route intravenous; conditions: in vivo; summary of the method: as §1
[7] = Clearance in CD Sprague-Dawley rat at 1.0 mg/kg, iv; format: ADME, organism-based; set-up: dose 1 mg/kg, route intravenous; conditions: in vivo; summary of the method: as §1
[8] = AUC in CD Sprague-Dawley rat at 1.0 mg/kg, iv; format: ADME, organism-based; set-up: dose 1 mg/kg, route intravenous; conditions: plasma; summary of the method: as §1
[9] = Cmax in CD Sprague-Dawley rat at 1.0 mg/kg, iv; format: ADME, organism-based; set-up: dose 1 mg/kg, route intravenous; conditions: in vivo; summary of the method: as §1
[10] = Tmax in CD Sprague-Dawley rat at 1.0 mg/kg, iv; format: ADME, organism-based; set-up: dose 1 mg/kg, route intravenous; conditions: in vivo; summary of the method: as §1
[11] = Volume of distribution in CD Sprague-Dawley rat at 1.0 mg/kg, iv; format: ADME, organism-based; set-up: dose 1 mg/kg, route intravenous; conditions: in vivo; summary of the method: as §1
[12] = AUC in CD Sprague-Dawley rat at 2.9 mg/kg, po; format: ADME, organism-based; set-up: dose 2.9 mg/kg, route oral; conditions: plasma
[13] = Oral bioavailability in CD Sprague-Dawley rat at 2.9 mg/kg, po; format: ADME, organism-based; conditions: in vivo
[14] = Cmax in CD Sprague-Dawley rat at 2.9 mg/kg, po; format: ADME, organism-based; set-up: dose 2.9 mg/kg, route oral; conditions: in vivo
[15] = Tmax in CD Sprague-Dawley rat at 2.9 mg/kg, po; format: ADME, organism-based; set-up: dose 2.9 mg/kg, route oral; conditions: in vivo

SMILES: CS(=O)(=O)c1cccc(C(=O)N2CCN(c3ccc(OCCCN4CCCCC4)cc3)C(=O)C2)c1
logD [1]: -1.22

SMILES: O=C(c1ccc(C(=O)N2CCN(c3ccc(OCCCN4CCCCC4)cc3)C(=O)C2)cc1)N1CCC1
logD [1]: -0.95

SMILES: O=C(c1cc(F)cc(F)c1)N1CCN(c2ccc(OCCCN3CCCC3)cc2)C(=O)C1
logD [1]: -0.38

SMILES: C[C@@H]1CCCN1CCCOc1ccc(N2CCN(C(=O)c3ccc(F)cc3)CC2=O)cc1
logD [1]: -0.13

SMILES: O=C(c1ccc(F)cc1F)N1CCN(c2ccc(OCCCN3CCCCC3)cc2)C(=O)C1
logD [1]: 0.1

SMILES: O=C(c1ccc(C(=O)N2CCN(c3ccc(OC4CCN(C5CCC5)CC4)cc3)C(=O)C2)cc1)N1CCC1.O=CO
Kp at 5 min [5]: 0.1
logD [1]: -0.29

SMILES: N#Cc1ccc(C(=O)N2CCN(c3ccc(OCCCN4CCCCCC4)cc3)C(=O)C2)cc1
logD [1]: -0.39

SMILES: CC(C)N1CCC(Oc2ccc(N3CCN(C(=O)c4cc(F)cc(F)c4)CC3=O)cc2)CC1
logD [1]: 0.06

SMILES: Cc1ccc(C(=O)N2CCN(c3ccc(OCCCN4CCCCC4)cc3)C(=O)C2)cc1
logD [1]: 0.48

SMILES: CC(C)(C)C(=O)N1CCN(c2ccc(OCCCN3CCCCC3)cc2)C(=O)C1.Cl
Kp at 5 min [5]: 0.1
logD [1]: -0.02

SMILES: O=C(c1ccccc1)N1CCN(c2ccc(OC3CCN(C4CCC4)CC3)cc2)C(=O)C1
logD [1]: 0.73

SMILES: Cl.O=C(c1ccc(Cl)cc1)N1CCN(c2ccc(OC3CCN(C4CCC4)CC3)cc2)C(=O)C1
Kp at 5 min [5]: 0.4
logD [1]: 1.51

SMILES: Cc1ccc(C(=O)N2CCN(c3ccc(OC4CCN(C5CCC5)CC4)cc3)C(=O)C2)cc1
logD [1]: 1.3

Next, values leading:

logD [1]: 0.2
SMILES: O=C(c1cc(F)cc(F)c1)N1CCN(c2ccc(OCCCN3CCCCC3)cc2)C(=O)C1

logD [1]: -0.41
SMILES: CS(=O)(=O)c1cccc(C(=O)N2CCN(c3ccc(OC4CCN(C5CCCC5)CC4)cc3)C(=O)C2)c1

logD [1]: 1.03
SMILES: O=C(c1cc(F)cc(F)c1)N1CCN(c2ccc(OC3CCN(C4CCCC4)CC3)cc2)C(=O)C1

logD [1]: 0.96
SMILES: O=C(c1ccc(F)cc1F)N1CCN(c2ccc(OC3CCN(C4CCCC4)CC3)cc2)C(=O)C1

logD [1]: -0.05
SMILES: CC(C)N1CCC(Oc2ccc(N3CCN(C(=O)c4ccc(F)cc4F)CC3=O)cc2)CC1

logD [1]: 0.09
SMILES: C[C@H]1CCCN1CCCOc1ccc(N2CCN(C(=O)c3cc(F)cc(F)c3)CC2=O)cc1

Tmax [2]: 4 h
logD [1]: -0.38
AUC [3]: 67 ng·h/mL
Cmax [4]: 10 ng/mL
SMILES: CS(=O)(=O)c1ccc(C(=O)N2CCN(c3ccc(OC4CCN(C5CCC5)CC4)cc3)C(=O)C2)cc1.O=CO

half-life [6]: 1.3 h
clearance [7]: 31 mL/min/kg
AUC [8]: 536 ng·h/mL
Tmax [2]: 7 h
Cmax [9]: 342 ng/mL
logD [1]: 0.14
AUC [3]: 355 ng·h/mL
Tmax [10]: 4.8 min
Cmax [4]: 40 ng/mL
Vd [11]: 2 L/kg
SMILES: O=C(c1ccc(F)cc1)N1CCN(c2ccc(OCCCN3CCCC3)cc2)C(=O)C1.O=CO

logD [1]: -0.38
SMILES: N#Cc1ccc(C(=O)N2CCN(c3ccc(OCCCN4CCCCC4)cc3)C(=O)C2)cc1

half-life [6]: 2 h
AUC [12]: 760 ng·h/mL
bioavailability [13]: 35%
clearance [7]: 18 mL/min/kg
AUC [8]: 837 ng·h/mL
Cmax [14]: 91 ng/mL
Cmax [9]: 337 ng/mL
logD [1]: 0.9
Tmax [15]: 2 h
Tmax [10]: 4.8 min
Vd [11]: 2.5 L/kg
SMILES: Cl.O=C(c1ccc(F)cc1)N1CCN(c2ccc(OC3CCN(C4CCC4)CC3)cc2)C(=O)C1

logD [1]: -0.09
SMILES: O=C(c1ccccc1)N1CCN(c2ccc(OCCCN3CCCCC3)cc2)C(=O)C1
